Assay results: ChEMBL document CHEMBL4513216, “Probing the Open Global Health Chemical Diversity Library for Multistage-Active Starting Points for Next-Generation Antimalarials” (ACS Infect Dis, 2020)

Assay: Toxicity liver stage against HepG2, at 10uM
Type: cell-based
Parameters: test concentration 10 uM, cell line HepG2-A16-CD81EGFP
Settings: human, HepG2-A16-CD81EGFP cells; read-out: INHIBITION
In short: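 Uninfected HepG2-A16-CD81EGFP cells, 3 × 10^3 per well, 1536-well, plated on prespotted compound at 10 μM final, parasite-free screening media added to match infected plates; puromycin 10 μM positive, DMSO 0.5% negative; run in parallel with 48 h PbLuc assay at 37 °C, 5% CO2; viability by CellTiter-Glo luminescence, normalized to controls.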

SMILES | cytotoxicity at 10 µM
O=C1N(Cc2ccccn2)C[C@H]2CN(S(=O)(=O)c3ccccc3)CCN12 | 4.97%
Cc1nc(C)c(CN2CCOC[C@H](Oc3ccc(S(C)(=O)=O)cc3)C2)s1 | 5.25%
CN1CCC(N2CCOC[C@H](OCC(=O)N(C)C)C2)CC1 | 1.44%
O=S1(=O)N(c2ccccc2)C[C@@H](O)[C@]12CCNC2 | 2.63%
CC(C)CC(NC(=O)c1ccco1)c1nnc2ccccn12 (stereo not given) | -6.21%
CC(=O)N1CC(C(=O)Nc2cccc(OC(F)F)c2)C1 | 1.22%
CN(C)C(=O)CNC(=O)c1ccc2ccc(N(C)CC3CC3)n2c1 | 1.11%
COCC(=O)NCC1Cn2nnc(-c3ccoc3)c2CO1 (stereo not given) | 17%
CCN1CC2(CC1=O)CN(C(C)=O)CCN(S(C)(=O)=O)C2 (stereo not given) | 0.38%
Cc1cnc(N2CCC3(CCC(C(=O)NC(C)C)OC3)CC2)nc1 (stereo not given) | 0.903%
O=C(C1CCCO1)N1CCC2(CC1)CNCCO2 (stereo not given) | -7.06%
CS(=O)(=O)N1CCCC12CCCN(C(=O)c1ccnnc1)C2 (stereo not given) | -143%
O=C1CCCN1Cc1ncn2c1CN(C(=O)C1CC=CC1)CCC2 | 6.4%
Cc1nccc([C@@H]2C[C@@H]3CCN(S(=O)(=O)N(C)C)C[C@H]3O2)n1 | -3.38%
CNC(=O)[C@@]12CCC3(CCN(C(=O)C(C)C)CC3)[C@@H]1CN(S(C)(=O)=O)C2 | 3.89%
CNC(=O)N1CCN(C(=O)N(C)C)CC2(CC(=O)N(C)C2)C1 (stereo not given) | 4.9%
O=c1nc(SCc2ccncc2)c2c(n1CCO)CCCC2 | -23.8%
CCOC(=O)N1CCN(C(=O)CCn2ccc3c(OC)cccc32)CC1 | 9.69%
CCn1nccc1CNc1[nH]cnc2nc(C)nc1-2 | -12%
Cc1nc(CCC(N)=O)cc(C2CCCN2S(C)(=O)=O)n1 (stereo not given) | -5.32%
CC(C)(C)Nc1c(C2CCN(C(=O)C3CC3)CC2)nc2ccccn12 | 4.58%
CC(=O)NCC(=O)N1CCCC1c1ccc(CN2CCOCC2)cn1 (stereo not given) | -2.3%

SMILES | cytotoxicity at 10 µM
CC(C)(C)OC(=O)N1CCn2c(nnc2C2CCCNC2)C1 (stereo not given) | -1.58%
Cc1cc(C(F)(F)F)n2nc(C3CCCN(S(C)(=O)=O)C3)cc2n1 (stereo not given) | 1.49%
Cc1cc(N2CCCC(c3n[nH]c4ncccc34)C2)ncn1 (stereo not given) | -3.22%
O=S(=O)(c1ccccc1F)N1CCCCC1c1cc[nH]n1 (stereo not given) | 1.22%
CNc1ccc(CC2CCCN(C(=O)c3scnc3C)C2)nn1 (stereo not given) | -10.4%
O=C(CC1CCCC1)N1CCCC1c1nc(O)cc(-c2ccccn2)n1 (stereo not given) | -3.73%
COc1ccc(C(=O)Nc2nncs2)cn1 | -11.9%
Cc1ccc(S(=O)(=O)N(C)Cc2cnccn2)cc1N(C)C | 12%
CC(C)CC(NC(=O)CSCC(N)=O)c1cccs1 (stereo not given) | -0.431%
CNC(=O)CNC(=O)NCc1cc2c(s1)CCC(C)(C)C2 | 4.08%
CCc1ncc2c(n1)CN(Cc1nc(-c3ccco3)oc1C)CC2 | 6.15%
O=C(NCc1ccc(OCC2CC2)nc1)C1COc2ccccc2O1 (stereo not given) | 0.0616%
CC(Cc1cccc(F)c1)C(=O)NS(=O)(=O)c1ccc2c(c1)OCCO2 (stereo not given) | 9.83%
O=C(NCCSC1CCCC1)c1c(F)cccc1F | 8.74%
O=C(CN1CCOC(Cn2cccn2)C1)NC1CCN(C2CC2)CC1 (stereo not given) | 1.1%
Cc1ccc(-c2nc(CCNC(=O)C3CC(=O)N(C)C3)cs2)cc1 (stereo not given) | -5.54%
Cc1nnc(C2Cc3ccccc3CN2Cc2ncc(Cl)n2C)o1 (stereo not given) | 8.72%
CCCC(C(=O)NCCc1nc(C)cs1)N(C)C (stereo not given) | -4.17%
CCN1CCN(C(=O)c2scnc2C)CC1 | 11.7%
Cc1nc(CNCC(O)COc2ccc3c(c2)OCO3)cs1 (stereo not given) | 4%
COC1CCCN(C(=O)NCC(F)F)C1 (stereo not given) | 7.51%
Cc1nn(CC(C)C)c(N(C)C)c1CNCCS(C)(=O)=O | 6.59%

SMILES | cytotoxicity at 10 µM
Cn1ccc(C(=O)N(CC(F)F)c2cccc(Cl)c2)cc1=O | 0.541%
O=C1CN(C(=O)C2CCOC2)CCN1Cc1ccc(Cl)cc1 (stereo not given) | -150%
Cc1ccc(F)c(C(=O)Nc2cccc(CCN3CCCC3)c2)c1 | 0.0833%
CS(=O)(=O)CCCNCc1c(Cl)cccc1N1CCCC1 | 1.18%
COCCC(=O)NC(C)(C(N)=O)c1cccc(Cl)c1 (stereo not given) | 17.7%
Cc1cc(S(=O)(=O)N(CCO)C2CC2)ccc1F | 0.866%
CC(=O)NCC1CCN(C(=O)c2c(C)[nH]c3ccc(Cl)cc23)CC1 | 8.11%
C=C(C)CN(Cc1cccc(O)c1)C1CCC(O)CC1 (stereo not given) | 17.3%
CC(c1nc(C(C)(C)C)no1)N1CCN(CC(=O)N2CCOCC2)CC1 (stereo not given) | -2.67%
Cc1n[nH]c(C)c1C1CCCN1C(=O)NCCSC(C)(C)C (stereo not given) | -11%
CN1C(=O)CC(c2cnn(C)c2)C12CCN(C(=O)c1cccn1C)CC2 (stereo not given) | -74%
O=C(C1CC=CC1)N1CCC2(CC1)CN(Cc1ccccn1)CCO2 | -10.1%
CC(C)[C@@H]1CN(c2ccc(C(F)(F)F)cn2)C[C@H]1NS(C)(=O)=O | 8.46%
Cc1cnccc1N1CCCN(C(=O)CCc2n[nH]c(C)c2C)CC1 | -3.79%
CC(=O)N[C@@H]1CN(C(=O)c2ccoc2)C[C@H]1c1ccc(C)cc1 | 16.2%
CN1CCCN(c2nc(C3CCCC3)nc3c2cnn3C)CC1 | -3.9%
CC(C)C(=O)NCC(=O)NCC1CCN(c2cnn(C)c(=O)c2)CC1 | 3.47%
Cn1cc(-c2ccnc(NCC3CCCCO3)n2)cn1 (stereo not given) | -131%
C[C@@H]1CN(c2cc(N3CCC(O)CC3)ncn2)C[C@@]1(O)C1CCC1 | -5.73%
COc1ccc(Cl)cc1-n1c(COC(C)C)n[nH]c1=O | -7.5%
COCC(=O)N1CCC(C(=O)Nc2ccc(C(C)=O)cc2)CC1 | 1.73%
CCn1c(CN(C)C)nnc1C1CCN(Cc2cccc(C#N)c2)CC1 | 6.5%

SMILES | cytotoxicity at 10 µM
CC(C)C(NC(N)=O)C(=O)N1CCN(c2ccccc2Cl)C(=O)C1 (stereo not given) | -1.56%
CCc1nnsc1C(=O)N1CCCC(COc2ccc(F)cc2)C1 (stereo not given) | -155%
COCC(=O)N1Cc2cnc(Cc3ccc(OC)cc3)nc2C1 | -15.8%
CCCc1nc(N2Cc3cnn(Cc4ccc(F)cc4)c3C2)no1 | 17.3%
Cn1c(=O)c2cc(C(=O)NCc3ccccn3)ccc2n(C)c1=O | -6.14%
O=C(c1ccccn1)N1CCc2nc(-c3cnccn3)nc(O)c2C1 | 0.487%
Cc1cc(CN2CCN(c3ccc4nncn4n3)C(C)C2)on1 (stereo not given) | 6.91%
O=C(Nc1ccc(CCN2CCOCC2)cc1)C1CCC1 | -9.95%
O=C(NCCNc1ncccn1)C1CCCC1 | -22.9%
COc1cccc(N2CCC(CNCc3cccc(C#N)c3)C2)c1 (stereo not given) | -15.3%
CC(C)n1cc(CN2CCCN(C(=O)C(C)n3cncn3)CC2)cn1 (stereo not given) | -16.2%
Cc1cnn(C2CCCN(C(=O)CCc3ccncc3)C2)c1 (stereo not given) | -10.7%
CC(C)n1cc(CN2CCCN(C(=O)C3CCCN3C)CC2)cn1 (stereo not given) | -10%
CCN(CC1CCCO1)C(=O)Nc1cccc(Cl)c1OC (stereo not given) | -21.4%
CC(=O)Nc1nc(C(=O)N2CCCC2c2ccc(Br)cc2)cs1 (stereo not given) | -18.4%
O=C1NCC(C(=O)Nc2ncc(Cc3ccc(F)cc3)s2)N1 (stereo not given) | 0.639%
Cc1ccc(C)n1-c1ccc(C(=O)NCCNc2ncccn2)cc1 | -1.25%
CCOc1ccnc(N2CCN(C(=O)C(C)(C)C#N)CC2)n1 | -4.91%
CC(C)c1nc(C2CCCN(C(=O)Cc3cccnc3)C2)no1 (stereo not given) | -8.97%
COCC(C)N(C)C(=O)c1nc(S(C)(=O)=O)n2ccccc12 (stereo not given) | -11%
O=C(Nc1nnc(C2CC2)s1)NC1CCN(Cc2ccccc2)C1 (stereo not given) | -10.7%
Cn1cnc2c1CCN(Cc1cccc(OCC(N)=O)c1)C2 | -9.98%

SMILES | cytotoxicity at 10 µM
Cc1nc2cc(=O)[nH]n2c(C)c1CC(=O)Nc1ccc2ccccc2n1 | -4.15%
Cc1ccccc1CNC(=O)Cc1c(C)nc2cc(=O)[nH]n2c1C | -2.35%
N#Cc1ccccc1N1CCCN(C(=O)CCc2nccs2)CC1 | -2.12%
Cc1ccc(NC2CCN(C(=O)c3cnc(C)s3)CC2)nn1 | 2.48%
CCc1nc(C2CCCN2C(=O)c2c[nH]c(C)n2)no1 (stereo not given) | -0.674%
Cn1nc2c(cc1=O)CN(Cc1nc(-c3cccs3)no1)CC2 | -2.82%
CC(C)c1nc(C2CCCN2CCCc2nc3ccccc3o2)no1 (stereo not given) | -8.43%
O=C(NCC(=O)N1CCc2ccccc2C1)c1ccoc1 | -4.59%
Cc1noc(C)c1CNCC1CCCN1c1cccnn1 (stereo not given) | 3.3%
Cc1ccc(NC(=O)C(C)N2CCCN(c3nccs3)CC2)c(C)c1 (stereo not given) | 2.72%
O=S(=O)(C1CC1)N1C[C@@H]2COC[C@]2(COc2ccccn2)C1 | 5.57%
Cn1cc(N2CC3(CCN(Cc4nccs4)CC3)OCC2=O)cn1 | 5.86%
CS(=O)(=O)N[C@@H]1CN(Cc2ccncc2)C[C@@H]2CCCO[C@@H]21 | 13.1%
O=C(NC1CCCC1)N1CC[C@H]2[C@H]1CCN2c1nncs1 | -7.73%
O=C(c1ccnnc1)N1CCN2C[C@H](OCc3cccnc3)C[C@H]2C1 | -72.4%
CCN1C[C@@H]2[C@@H](OC)CCN(S(=O)(=O)c3cccnc3)[C@@H]2C1 | -77%
c1ccc(COC[C@H]2CC[C@H]3[C@H](CCN3c3ncccn3)O2)nc1 | -78%
COc1ccc(CN2CCn3c(C(=O)N(C)C)cnc3C2)cc1 | -69.6%
CCOCC1CN(C(=O)Cc2ccccn2)Cc2c1cnn2C (stereo not given) | -72%
CC(C)(C)c1n[nH]cc1CNCC1CCN(C2CC2)C1 (stereo not given) | 2.16%
CC(C)c1nn(C)c(Cl)c1CNCC(=O)N1CCN(C)CC1 | 2.2%
CCOC(=O)c1cnn(C2CCN(C(=O)CC3CCCC3)CC2)c1N | 0.969%
